Test results published in ChEMBL document CHEMBL1212837, “Benzo[b]thiophene-6-carboxamide 1,1-dioxides: inhibitors of human cancer cell growth at nanomolar concentrations” (2010).
Activity calls are given as the source filed them. The rule behind the calls is not given here.

Test system: CCRF-CEM
Assay: Induction of apoptosis in human CCRF-CEM cells at 6 uM after 12 hrs using V-FITC and propidium iodide staining by flow cytometry
Type: functional
Conditions: not given
Outline: (§1)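 CCRF-CEM cells were incubated with compound for 12 to 48 h. Cells (5×10⁵) were pelleted, washed in PBS and stained with annexin V-FITC plus propidium iodide for 15 min at 4 °C in the dark. Phosphatidylserine-exposing (apoptotic) cells were counted by flow cytometry. Five independent experiments, duplicate wells, mean SD.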

Row | Compound | Activity [%]
1 | COc1ccc(NC(=O)c2ccc3c(c2)S(=O)(=O)C=C3)cc1 | 30.4

Test system: CCRF-CEM
Assay: Cell cycle arrest in human CCRF-CEM cells assessed as accumulation at sub-G1 phase at 2.5 uM after 24 hrs using propidium iodide staining by flow cytometry
Type: functional, cell-based
Conditions: not given
Outline: (§2)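 CCRF-CEM cells were seeded at 10⁶ cells/ml in complete medium and exposed to 2.5 µM for 24 h. Cells were pelleted (700 g, 6 min, 4 °C), washed in PBS and fixed in 70% ethanol at 4 °C for 20 min. They were then stained with PI (50 µg/ml) plus RNase at 37 °C for 30 min. DNA content was read by flow cytometry on 10,000 events to give phase percentages. Six independent experiments, duplicate wells, mean SD.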

Row | Compound | Activity
2 | COc1ccc(NC(=O)c2ccc3c(c2)S(=O)(=O)C=C3)cc1 | Active

Test system: CCRF-CEM
Assay: Induction of increase in ROS level in human CCRF-CEM cells at 2.5 uM after 24 hrs using CM-H2DCFDA fluorescent probe by flow cytometry
Type: functional, cell-based
Conditions: not given
Outline: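 CCRF-CEM cells at 1×10⁶ cells/ml were cultured with or without 2.5 µM for 24 h. Cells (2×10⁶) were then loaded with 1 µM CM-H₂DCFDA for 60 min at 37 °C and fluorescence was read by flow cytometry. Results are expressed as fold over untreated cells, with 4-HPR as the positive control. Two independent experiments, triplicate wells, mean SD.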

Row | Compound | Activity
3 | COc1ccc(NC(=O)c2ccc3c(c2)S(=O)(=O)C=C3)cc1 | Active

Test system: CCRF-CEM
Assay: Cell cycle arrest in human CCRF-CEM cells assessed as accumulation at S phase at 2.5 uM using propidium iodide staining by flow cytometry
Type: functional, cell-based
Conditions: TDE = time-dependent effect
Outline: as §2

Row | Compound | Activity
4 | COc1ccc(CCNC(=O)c2ccc3c(c2)S(=O)(=O)C=C3)cc1 | tde
5 | COc1ccc(NC(=O)c2ccc3c(c2)S(=O)(=O)C=C3)cc1 | tde
6 | CN(Cc1ccccc1)S(=O)(=O)c1ccc2c(c1)S(=O)(=O)C=C2 | tde
7 | COc1ccc(CCNS(=O)(=O)c2ccc3c(c2)S(=O)(=O)C=C3)cc1 | tde
8 | O=S1(=O)C=Cc2ccc(S(=O)(=O)NCc3ccccc3)cc21 | tde
9 | NC(=O)c1ccc2c(c1)S(=O)(=O)C=C2 | tde
10 | CCCCNC(=O)c1ccc2c(c1)S(=O)(=O)C=C2 | tde
11 | NS(=O)(=O)c1ccc2c(c1)S(=O)(=O)C=C2 | tde
12 | O=S1(=O)C=Cc2ccc(O)cc21 | tde

Test system: K562
Assay: Cytotoxicity against human K562 cells after 72 hrs by MTT assay
Type: functional
Conditions: K562, 72 h
Outline: (§3)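 Cells were grown in medium with 10% fetal calf serum, 2 mM L-glutamine, penicillin/streptomycin and 10 mM HEPES (pH 7.4). Compounds were made up as a 0.1 M DMSO stock and serially diluted in medium to five doses between 0.01 and 100. Exposure was 72 h at 37 °C in humidified 5% CO₂. Read-out was MTT colorimetric, giving GI50 as the concentration reducing growth by 50%.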

Row | Compound | GI50 [nM]
13 | COc1ccc(CCNC(=O)c2ccc3c(c2)S(=O)(=O)C=C3)cc1 | 2660
14 | COc1ccc(NC(=O)c2ccc3c(c2)S(=O)(=O)C=C3)cc1 | 47
15 | CN(Cc1ccccc1)S(=O)(=O)c1ccc2c(c1)S(=O)(=O)C=C2 | 38100
16 | COc1ccc(CCNS(=O)(=O)c2ccc3c(c2)S(=O)(=O)C=C3)cc1 | 6
17 | O=S1(=O)C=Cc2ccc(S(=O)(=O)NCc3ccccc3)cc21 | 720
18 | NC(=O)c1ccc2c(c1)S(=O)(=O)C=C2 | 7850
19 | CCCCNC(=O)c1ccc2c(c1)S(=O)(=O)C=C2 | 2730
20 | NS(=O)(=O)c1ccc2c(c1)S(=O)(=O)C=C2 | 29400
21 | O=S1(=O)C=Cc2ccc(O)cc21 | 51100

Test system: HeLa
Assay: Cytotoxicity against human HeLa cells after 72 hrs by MTT assay
Type: functional
Conditions: not given
Outline: as §3

Row | Compound | GI50 [nM]
22 | COc1ccc(CCNC(=O)c2ccc3c(c2)S(=O)(=O)C=C3)cc1 | 40
23 | COc1ccc(NC(=O)c2ccc3c(c2)S(=O)(=O)C=C3)cc1 | 3
24 | CN(Cc1ccccc1)S(=O)(=O)c1ccc2c(c1)S(=O)(=O)C=C2 | 10
25 | COc1ccc(CCNS(=O)(=O)c2ccc3c(c2)S(=O)(=O)C=C3)cc1 | 120
26 | O=S1(=O)C=Cc2ccc(S(=O)(=O)NCc3ccccc3)cc21 | 10
27 | NC(=O)c1ccc2c(c1)S(=O)(=O)C=C2 | 650
28 | CCCCNC(=O)c1ccc2c(c1)S(=O)(=O)C=C2 | 80
29 | NS(=O)(=O)c1ccc2c(c1)S(=O)(=O)C=C2 | 2210

Test system: not listed separately
Assay: Cytotoxicity against human MEL-AC cells after 72 hrs by MTT assay
Type: functional
Conditions: not given
Outline: as §3

Row | Compound | GI50 [nM]
30 | COc1ccc(CCNC(=O)c2ccc3c(c2)S(=O)(=O)C=C3)cc1 | 1320
31 | COc1ccc(NC(=O)c2ccc3c(c2)S(=O)(=O)C=C3)cc1 | 760
32 | CN(Cc1ccccc1)S(=O)(=O)c1ccc2c(c1)S(=O)(=O)C=C2 | 2300
33 | COc1ccc(CCNS(=O)(=O)c2ccc3c(c2)S(=O)(=O)C=C3)cc1 | 1930
34 | O=S1(=O)C=Cc2ccc(S(=O)(=O)NCc3ccccc3)cc21 | 400
35 | NC(=O)c1ccc2c(c1)S(=O)(=O)C=C2 | 3520
36 | CCCCNC(=O)c1ccc2c(c1)S(=O)(=O)C=C2 | 1420
37 | NS(=O)(=O)c1ccc2c(c1)S(=O)(=O)C=C2 | 7140
38 | O=S1(=O)C=Cc2ccc(O)cc21 | 24000

Test system: HT-29
Assay: Cytotoxicity against human HT-29 cells after 72 hrs by MTT assay
Type: functional
Conditions: HT-29, 72 h
Outline: as §3

Row | Compound | GI50 [nM]
39 | COc1ccc(CCNC(=O)c2ccc3c(c2)S(=O)(=O)C=C3)cc1 | 2080
40 | COc1ccc(NC(=O)c2ccc3c(c2)S(=O)(=O)C=C3)cc1 | 350
41 | CN(Cc1ccccc1)S(=O)(=O)c1ccc2c(c1)S(=O)(=O)C=C2 | 35000
42 | COc1ccc(CCNS(=O)(=O)c2ccc3c(c2)S(=O)(=O)C=C3)cc1 | 220
43 | O=S1(=O)C=Cc2ccc(S(=O)(=O)NCc3ccccc3)cc21 | 840
44 | NC(=O)c1ccc2c(c1)S(=O)(=O)C=C2 | 5190
45 | CCCCNC(=O)c1ccc2c(c1)S(=O)(=O)C=C2 | 2320
46 | NS(=O)(=O)c1ccc2c(c1)S(=O)(=O)C=C2 | 8550
47 | O=S1(=O)C=Cc2ccc(O)cc21 | 2040

Test system: CCRF-CEM
Assay: Induction of apoptosis in human CCRF-CEM cells at 6 uM after 48 hrs using V-FITC and propidium iodide staining by flow cytometry
Type: functional
Conditions: not given
Outline: as §1

Row | Compound | Activity [%]
48 | COc1ccc(NC(=O)c2ccc3c(c2)S(=O)(=O)C=C3)cc1 | 83

Test system: CCRF-CEM
Assay: Induction of apoptosis in human CCRF-CEM cells at 2.5 uM after 24 hrs using V-FITC and propidium iodide staining by flow cytometry in presence of N-acetyl-cysteine
Conditions: not given

Row | Compound | Activity
49 | COc1ccc(NC(=O)c2ccc3c(c2)S(=O)(=O)C=C3)cc1 | Active

Test system: CCRF-CEM
Assay: Cell cycle arrest in human CCRF-CEM cells assessed as accumulation at S phase at 2.5 uM after 24 hrs using propidium iodide staining by flow cytometry
Type: functional, cell-based
Conditions: not given
Outline: as §2

Row | Compound | Activity
50 | COc1ccc(NC(=O)c2ccc3c(c2)S(=O)(=O)C=C3)cc1 | Active

Test system: CCRF-CEM
Assay: Cytotoxicity against human CCRF-CEM cells after 72 hrs by MTT assay
Type: functional
Conditions: not given
Outline: as §3

Row | Compound | GI50 [nM]
51 | COc1ccc(CCNC(=O)c2ccc3c(c2)S(=O)(=O)C=C3)cc1 | 730
52 | COc1ccc(NC(=O)c2ccc3c(c2)S(=O)(=O)C=C3)cc1 | 4
53 | CN(Cc1ccccc1)S(=O)(=O)c1ccc2c(c1)S(=O)(=O)C=C2 | 630
54 | COc1ccc(CCNS(=O)(=O)c2ccc3c(c2)S(=O)(=O)C=C3)cc1 | 5
55 | O=S1(=O)C=Cc2ccc(S(=O)(=O)NCc3ccccc3)cc21 | 330
56 | NC(=O)c1ccc2c(c1)S(=O)(=O)C=C2 | 3550
57 | CCCCNC(=O)c1ccc2c(c1)S(=O)(=O)C=C2 | 280
58 | NS(=O)(=O)c1ccc2c(c1)S(=O)(=O)C=C2 | 2860
59 | O=S1(=O)C=Cc2ccc(O)cc21 | 19200

Test system: not listed separately
Assay: Cytotoxicity against human HTB-54 cells after 72 hrs by MTT assay
Type: functional
Conditions: HTB-54, 72 h
Outline: as §3

Row | Compound | GI50 [nM]
60 | COc1ccc(CCNC(=O)c2ccc3c(c2)S(=O)(=O)C=C3)cc1 | 640
61 | COc1ccc(NC(=O)c2ccc3c(c2)S(=O)(=O)C=C3)cc1 | 2
62 | CN(Cc1ccccc1)S(=O)(=O)c1ccc2c(c1)S(=O)(=O)C=C2 | 400
63 | COc1ccc(CCNS(=O)(=O)c2ccc3c(c2)S(=O)(=O)C=C3)cc1 | 620
64 | O=S1(=O)C=Cc2ccc(S(=O)(=O)NCc3ccccc3)cc21 | 700
65 | NC(=O)c1ccc2c(c1)S(=O)(=O)C=C2 | 220
66 | CCCCNC(=O)c1ccc2c(c1)S(=O)(=O)C=C2 | 90
67 | NS(=O)(=O)c1ccc2c(c1)S(=O)(=O)C=C2 | 5890
68 | O=S1(=O)C=Cc2ccc(O)cc21 | 7530

Test system: CCRF-CEM
Assay: Cell cycle arrest in human CCRF-CEM cells assessed as accumulation at S phase after 24 hrs using propidium iodide staining by flow cytometry
Type: functional, cell-based
Conditions: not given
Outline: as §2

Row | Compound | Activity
69 | COc1ccc(CCNC(=O)c2ccc3c(c2)S(=O)(=O)C=C3)cc1 | Dose-dependent effect
70 | COc1ccc(NC(=O)c2ccc3c(c2)S(=O)(=O)C=C3)cc1 | Dose-dependent effect
71 | CN(Cc1ccccc1)S(=O)(=O)c1ccc2c(c1)S(=O)(=O)C=C2 | Dose-dependent effect
72 | COc1ccc(CCNS(=O)(=O)c2ccc3c(c2)S(=O)(=O)C=C3)cc1 | Dose-dependent effect
73 | O=S1(=O)C=Cc2ccc(S(=O)(=O)NCc3ccccc3)cc21 | Dose-dependent effect
74 | NC(=O)c1ccc2c(c1)S(=O)(=O)C=C2 | Dose-dependent effect
75 | CCCCNC(=O)c1ccc2c(c1)S(=O)(=O)C=C2 | Dose-dependent effect
76 | NS(=O)(=O)c1ccc2c(c1)S(=O)(=O)C=C2 | Dose-dependent effect
77 | O=S1(=O)C=Cc2ccc(O)cc21 | Dose-dependent effect

Test system: CCRF-CEM
Assay: Cell cycle arrest in human CCRF-CEM cells assessed as reduction of cell accumulation at G0/G1 phase at 2.5 uM after 24 hrs using propidium iodide staining by flow cytometry
Type: functional, cell-based
Conditions: not given
Outline: as §2

Row | Compound | Activity
78 | COc1ccc(NC(=O)c2ccc3c(c2)S(=O)(=O)C=C3)cc1 | Active
